Source: ChEMBL document CHEMBL1123530, “Adriamycin analogues. Preparation and biological evaluation of some thio ester analogues of adriamycin and N-(trifluoroacetyl)adriamycin 14-valerate” (J Med Chem, 1986)

Assays:
[1] = (§1) Compound was tested in vitro for ability to bind with double helical calf thymus DNA was determined spectrophotometrically at 480 nmby spectral shift method and the value expressed as the ratio A/Ao
In short: (§2)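 Calf thymus double-helical DNA in pH 7.0 Tris buffer, drug/DNA molar ratio 0.1. Absorbance at 480 nm measured for drug alone (A₀) and after mixing with DNA (A), reported as A/A₀ (spectral shift method).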

[2] = T 1/2 value indicates the time required for the initial concentration of compound to be reduced by 50%,; assay type: ADME
In short: (§3)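 Drug incubated at 37 °C in pH 7.0 carbonate buffer containing 1% unfractionated mouse serum, pooled from 10 animals and stored at -70 °C. Loss of parent compound followed by HPLC; T1/2 is time for the initial concentration to fall by 50% through thio ester deacylation.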

[3] = system: CCRF-CEM; assay: In vitro growth-inhibition assay utilizing CCRF-CEM cells, a lymphoblastic leukemic line of human origin; assay type: functional; conditions: read-out: ID50 (the source's name)
In short: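 Human CCRF-CEM lymphoblastic leukemia cells in continuous suspension culture, exposed continuously to drug for 48 h. ID₅₀ is the concentration giving 50% reduction in growth versus untreated control cultures.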

[4] = system: P388; assay: (§4) Compound was evaluated in vivo for antitumor activity utilizing the murine P388 leukemia system in B6D2F1 male mice.; assay type: functional, Mus musculus
In short: (§5)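 B6D2F1 male mice were inoculated ip on day 0 with 10⁶ P388 leukemia cells. Drug was given ip once daily on days 1–4, broadly following standard NCI protocols. Activity was read as percent increase in life span relative to untreated controls, reported at the highest nontoxic dose. The experiment was terminated on day 60.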

[5] = system: Mus musculus; assay: as §4; assay type: functional; in short: as §5
[6] = system: Nucleic Acid; assay: as §1; assay type: nucleic-acid assay; conditions: Bos taurus; in short: as §2
[7] = Time for esterases in unfractionated mouse serum to reduce the concentration due to thio ester deacylation; assay type: ADME; in short: as §3
[8] = system: Mus musculus; assay: Compound was evaluated in vivo for antitumor activity utilizing the murine P388 leukemia system in B6D2F1 male mice; Curative; assay type: functional, organism-based
In short: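 Murine P388 leukemia in B6D2F1 male mice; 10⁶ tumor cells inoculated ip on day 0; drug given ip once daily on days 1–4, largely per standard NCI protocols. Outcome is percent increase in life span versus untreated controls, at highest nontoxic dose; experiment ended day 60.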

[9] = Time for esterases in unfractionated mouse serum to reduce the concentration due to thio ester deacylation; 10 % hydrolysis at 60 mins; assay type: ADME; in short: as §3

Row | Compound | Ratio [1] | half-life [2] [min] | IC50 [3] [nM] | Optimal dose [4] [mg/kg] | ILS [5] [%] | Ratio [6] | half-life [7] [min] | ILS [8] | half-life [9] [min]
1 | CCC(=O)SCC(=O)[C@]1(O)Cc2c(O)c3c(c(O)c2[C@@H](OC2CC(NC(=O)C(F)(F)F)C(O)C(C)O2)C1)C(=O)c1c(OC)cccc1C3=O (stereo partly specified) | 0.99 | 80 | 2800 | – | – | – | – | – | –
2 | CCCC(=O)SCC(=O)[C@]1(O)Cc2c(O)c3c(c(O)c2[C@@H](OC2CC(N)C(O)C(C)O2)C1)C(=O)c1c(OC)cccc1C3=O (stereo partly specified) | – | – | 560 | 10 | 90 | 0.63 | 10 | – | –
3 | CCCCC(=O)OCC(=O)[C@]1(O)Cc2c(O)c3c(c(O)c2[C@@H](OC2CC(NC(=O)C(F)(F)F)C(O)C(C)O2)C1)C(=O)c1c(OC)cccc1C3=O (stereo partly specified) | – | – | 240 | 50 | – | 0.6 | 10 | Curative | –
4 | COc1cccc2c1C(=O)c1c(O)c3c(c(O)c1C2=O)C[C@@](O)(C(=O)CSC(=O)c1ccccc1)C[C@@H]3OC1CC(NC(=O)C(F)(F)F)C(O)C(C)O1 (stereo partly specified) | – | – | 3800 | – | – | 0.98 | – | – | > 60
5 | COc1cccc2c1C(=O)c1c(O)c3c(c(O)c1C2=O)C[C@@](O)(C(=O)CSC(C)=O)C[C@@H]3OC1CC(N)C(O)C(C)O1 (stereo partly specified) | – | – | 900 | 25 | 220 | 0.61 | 6 | – | –
6 | COc1cccc2c1C(=O)c1c(O)c3c(c(O)c1C2=O)C[C@@](O)(C(=O)CSC(=O)c1ccccc1)C[C@@H]3OC1CC(N)C(O)C(C)O1 (stereo partly specified) | – | – | 2300 | 10 | 140 | 0.65 | 8 | – | –
7 | CCCCC(=O)SCC(=O)[C@]1(O)Cc2c(O)c3c(c(O)c2[C@@H](OC2CC(NC(=O)C(F)(F)F)C(O)C(C)O2)C1)C(=O)c1c(OC)cccc1C3=O (stereo partly specified) | – | – | > 5000 | – | – | – | 22 | – | –
8 | COc1cccc2c1C(=O)c1c(O)c3c(c(O)c1C2=O)C[C@@](O)(C(=O)CSC(C)=O)C[C@@H]3OC1CC(NC(=O)C(F)(F)F)C(O)C(C)O1 (stereo partly specified) | – | – | > 5000 | – | – | – | 18 | – | –
9 | CCC(=O)SCC(=O)[C@]1(O)Cc2c(O)c3c(c(O)c2[C@@H](OC2CC(N)C(O)C(C)O2)C1)C(=O)c1c(OC)cccc1C3=O (stereo partly specified) | – | – | 720 | 20 | 80 | 0.61 | 5 | – | –
10 | COc1cccc2c1C(=O)c1c(O)c3c(c(O)c1C2=O)C[C@@](O)(C(=O)CO)C[C@@H]3O[C@H]1C[C@H](N)[C@H](O)[C@H](C)O1 [DOXORUBICIN] | – | – | 60 | 3 | 157 | 0.96 | – | – | –
11 | CCCC(=O)SCC(=O)[C@]1(O)Cc2c(O)c3c(c(O)c2[C@@H](OC2CC(NC(=O)C(F)(F)F)C(O)C(C)O2)C1)C(=O)c1c(OC)cccc1C3=O (stereo partly specified) | – | – | > 5000 | – | – | – | 42 | – | –
12 | CCCCC(=O)SCC(=O)[C@]1(O)Cc2c(O)c3c(c(O)c2[C@@H](OC2CC(N)C(O)C(C)O2)C1)C(=O)c1c(OC)cccc1C3=O (stereo partly specified) | – | – | 450 | 10 | 130 | 0.65 | 8 | – | –
